14 compounds from ChEMBL document CHEMBL5356968, “Miconazole-like Scaffold is a Promising Lead for Naegleria fowleri-Specific CYP51 Inhibitors” (J Med Chem, 2023) can be followed below.

For the first data set, the system named is Naegleria fowleri. Put plainly: Antiprotozoal activity against Naegleria fowleri European KUL assessed as inhibition of parasite growth at 10 uM incubated for 48 hrs by CellTiter-Glo luminescent cell viability assay relative to control. Format: functional.
Conditions: not given
In a few lines: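 Axenic N. fowleri KUL trophozoites from log-phase culture in Nelson's medium with 10% FBS at 37 °C. Primary screen run in duplicate at 10 μM, 2,500 amoebae/well in 384-well format. Plates incubated 48 h at 37 °C, then viability read by CellTiter-Glo luminescence. BSL-2 handling.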
Take `O=C(OC(Cn1ccnc1)c1ccccc1)c1cccc(C(F)(F)F)c1` (stereo not given): the inhibition at 10 µM was at least 50%.
Still for that read-out and setting: as for `COc1ccc(CC(c2ccc(OC)cc2)n2ccnc2)cc1` (stereo not given), the figure is at least 50%; as for `COc1ccc(C(Cc2ccc(Cl)cc2)n2ccnc2)cc1` (stereo not given), at least 50%.
Take `Clc1ccc(-n2ccc(C(c3ccccc3)n3ccnc3)c2)cc1` (stereo not given): the inhibition at 10 µM is at least 50%.
Same read-out and setting: as for `O=C(Nc1ccc(N2CCN(c3ccc(Cl)cc3)CC2)cc1)OC(Cn1ccnc1)c1ccc(F)cc1` (stereo not given), the figure is at least 50%; as for `Clc1ccc(C(c2ccn(-c3ccc(Cl)cc3)c2)n2ccnc2)cc1` (stereo not given), at least 50%; as for `CC(C)c1cccc(NC(=O)OC(Cn2ccnc2)c2ccccc2)c1` (stereo not given), at least 50%.
The same measure, in the same setting: as for `COc1ccc(C(Cc2ccc(-n3cccc3)cc2)n2ccnc2)cc1` (stereo not given), the figure is at least 50%.
On the same count and under the same terms, as for `O=C(OC(Cn1ccnc1)c1ccc(F)cc1)c1cccc(C(F)(F)F)c1` (racemic), the figure is at least 50%.

A further data set relates to Naegleria fowleri. The data set is described as follows: Antiprotozoal activity against Naegleria fowleri European KUL assessed as inhibition of parasite growth incubated for 48 hrs by CellTiter-Glo luminescent cell viability assay.
Conditions: not given
Format: functional, organism-based.
As to `OC(Cn1cncn1)(Cn1cncn1)c1ccc(F)cc1F` [FLUCONAZOLE], the EC50 was 13.9 µM.

A further data set has as its system Naegleria fowleri. The data set is described as follows: Antiprotozoal activity against Naegleria fowleri.
Conditions: not given
Type of data set: functional, organism-based. In a few lines:
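N. fowleri European KUL trophozoites, axenic in Nelson's medium + 10% FBS at 37 °C, harvested in log phase. Single-point screen at 10 μM in duplicate (2,500 amoebae/well). Dose–response in triplicate, serial dilution 50 to 0.39 μM (10,000 amoebae/well). 48 h at 37 °C; viability by CellTiter-Glo luminescence.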
`CCC(C)n1ncn(-c2ccc(N3CCN(c4ccc(OCC5COC(Cn6cncn6)(c6ccc(Cl)cc6Cl)O5)cc4)CC3)cc2)c1=O` (stereo not given) [ITRACONAZOLE] yielded a half-maximal effective concentration (EC50) of at most 10 µM.
For `CC[C@@H]([C@H](C)O)n1ncn(-c2ccc(N3CCN(c4ccc(OC[C@@H]5CO[C@@](Cn6cncn6)(c6ccc(F)cc6F)C5)cc4)CC3)cc2)c1=O` [POSACONAZOLE], the EC50 is at most 10 µM.

Tested on in the next data set: not listed separately
The data set is described as follows: Drug concentration in C57BL/6 mouse brain at 40 mg/kg, ip measured after 1 hrs by HPLC-ESI-MS/MS analysis. Format: ADME, organism-based. As to conditions: read-out: Drug uptake.
Consider `Fc1ccc([C@@H](Cn2ccnc2)OCc2cc(Cl)cc(Cl)c2)cc1`, for which the concentration at 1 h was 232 ng/g.

Tested on in a further data set: not listed separately
Put plainly: Drug concentration in C57BL/6 mouse plasma at 40 mg/kg, ip measured after 1 hrs by HPLC-ESI-MS/MS analysis. Type of data set: ADME, organism-based.
Conditions: not given
For the compound `Fc1ccc([C@@H](Cn2ccnc2)OCc2cc(Cl)cc(Cl)c2)cc1`, the concentration at 1 h amounted to 656 ng/mL.
The compound `FC(F)(F)c1cccc(CO[C@H](Cn2ccnc2)c2ccc(Cl)cc2Cl)c1` yielded a concentration at 1 h of 37 ng/mL.
